Experimental data: ChEMBL document CHEMBL1909516, “Synthesis of 9-substituted 2,3,4,9-tetrahydro-1H-carbazole derivatives and evaluation of their anti-prion activity in TSE-infected cells” (Eur J Med Chem, 2011)
pIC50: −log10 of the molar value. Active and inactive are the calls of the source. The calls are words filed in the database; no cut-off is given here.

Tests used:
[1] = system: GT1-7; assay: Antiprion activity in human transmissible spongiform encephalopathies agent Fukuoka-1 prion infected mouse GT1-7 cells assessed as inhibition of proteinase K-resistant PrPres accumulation at […] after 3 days by Western blotting analysis; format: cell-based
Procedure, shortened: (§1)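 GT1-7 mouse neuronal cells persistently infected with Fukuoka-1 agent, grown in DMEM with 10% FBS and penicillin G at 37 °C, 5% CO2. Seeded 3 × 10⁵ cells/well; 15 h later given compound diluted from 10 mM DMSO stock (control 0.1% DMSO). Lysate adjusted to 1 mg/mL protein, proteinase K 30 min 37 °C, pelleted, SDS-PAGE, anti-PrP M-20 Western blot. IC50 = 50% PrPres inhibition.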

[2] = Cytotoxicity against human transmissible spongiform encephalopathies agent Fukuoka-1 prion infected mouse GT1-7 cells at 10 uM after 3 days; format: cell-based; details: gt1-7, 72 h
[3] = system: GT1-7; assay: Antiprion activity in human transmissible spongiform encephalopathies agent Fukuoka-1 prion infected in mouse GT1-7 cells assessed as inhibition of proteinase K-resistant PrPres accumulation at 5 uM after 3 days by Western blot analysis relative to control; format: cell-based; procedure, shortened: as §1
[4] = Antiprion activity in human transmissible spongiform encephalopathies agent Fukuoka-1 prion infected mouse GT1-7 cells assessed as inhibition of proteinase K-resistant PrPres accumulation after 3 days by Western blot analysis; format: cell-based; details: GT1-7, 72 h; procedure, shortened: as §1
[5] = system: GT1-7; assay: Ratio of compound IC50 over GJP14 IC50 for human transmissible spongiform encephalopathies agent Fukuoka-1 prion infected in mouse GT1-7 cells; format: cell-based
[6] = system: GT1-7; assay: Antiprion activity in human transmissible spongiform encephalopathies agent Fukuoka-1 prion infected mouse GT1-7 cells assessed as inhibition of PrPC expression at 5 uM after 3 days absence of proteinase K digestion; format: cell-based
Procedure, shortened: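 GT1-7 cells persistently infected with Fukuoka-1 agent, seeded 3 × 10⁵ cells/well. Compound from 10 mM DMSO stock added 15 h after seeding (vehicle 0.1% DMSO). Lysates adjusted to 1 mg/mL total protein (BCA). Run without proteinase K digestion, so PrPC is read by Western blot with M-20 anti-PrP antibody.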

[7] = species on record: Mus musculus; assay: Antiprion activity in scrapie infected mouse ScN2a-3-Ch cells assessed as inhibition of proteinase K-resistant PrPres accumulation at 5 uM after 3 days by Western blot analysis relative to control
Procedure, shortened: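 Scrapie-infected ScN2a-3-Ch cells seeded at about 1 × 10⁵ cells/well and handled as in the GT1-7 assay. Compound diluted from 10 mM DMSO stock, with 0.1% DMSO control. Lysate protein adjusted to 1 mg/mL, then proteinase K digestion 30 min at 37 °C. Pellet analysed by Western blot for PrPres, expressed relative to control.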

Structure (SMILES) | inhibition [1] | further results
COc1ccccc1CNCC(O)Cn1c2c(c3ccccc31)CCCC2 (centres undefined) | Active | –
Cc1ccc(CNCC(O)Cn2c3c(c4ccccc42)CCCC3)cc1 (centres undefined) | – | Activity [2]: Toxic; inhibition [3]: 32%
c1ccc2c3c([nH]c2c1)CCCC3 | inactive | –
OC(CNCc1cccnc1)Cn1c2c(c3ccccc31)CCCC2 (centres undefined) | Active | –
OC(CNCc1ccccc1Br)Cn1c2c(c3ccccc31)CCCC2 (centres undefined) | Active | –
COc1ccc(CNCC(O)Cn2c3c(c4ccccc42)CCCC3)cc1 (centres undefined) | – | Activity [2]: Toxic; inhibition [3]: 23%
OC(CN1CCCCC1)Cn1ccc2c1CCCC2 (centres undefined) | inactive | –
OC(CNCc1cccc2ccccc12)Cn1c2c(c3ccccc31)CCCC2 (centres undefined) | Active | –
OC(CN1CCCCC1)Cn1c2ccccc2c2ccccc21 (centres undefined) | Active | –
OC(CNCc1cccc(C(F)(F)F)c1)Cn1c2c(c3ccccc31)CCCC2 (centres undefined) | – | Activity [2]: Toxic; inhibition [3]: 40%
O[C@@H](CNCc1ccccc1F)Cn1c2c(c3ccccc31)CCCC2 | – | pIC50 [4]: 5.95; Ratio IC50 [5]: 8; inhibition [6]: inactive; inhibition [7]: Active
OC(CNCc1ccc(C(F)(F)F)cc1)Cn1c2c(c3ccccc31)CCCC2 (centres undefined) | Active | –
COc1cccc(CNCC(O)Cn2c3c(c4ccccc42)CCCC3)c1 (centres undefined) | – | Activity [2]: Toxic; inhibition [3]: 21%
O=C(CN1CCCC1)Nc1ccc(Cc2ccc(NC(=O)CN3CCCC3)cc2)cc1 | – | pIC50 [4]: 5.85; inhibition [3]: 34%
CC(C)(NCC(O)Cn1c2c(c3ccccc31)CCCC2)c1ccccc1 (centres undefined) | – | Activity [2]: Toxic; inhibition [3]: 34%
OC(CNCc1ccc(F)cc1F)Cn1c2c(c3ccccc31)CCCC2 (centres undefined) | Active | –
OC(CNCc1cc(F)ccc1F)Cn1c2c(c3ccccc31)CCCC2 (centres undefined) | Active | –
Cc1ccccc1CNCC(O)Cn1c2c(c3ccccc31)CCCC2 (centres undefined) | Active | –
OC(CN1CCCCC1)Cn1ccc2ccccc21 (centres undefined) | inactive | –
OC(CNCc1cccc(Cl)c1)Cn1c2c(c3ccccc31)CCCC2 (centres undefined) | Active | –
OC(CNCc1ccncc1)Cn1c2c(c3ccccc31)CCCC2 (centres undefined) | Active | –

Structure (SMILES) | inhibition [1] | further results
OC(CNCc1ccccc1Cl)Cn1c2c(c3ccccc31)CCCC2 (centres undefined) | Active | –
OC(CN1CCOCC1)Cn1c2c(c3ccccc31)CCCC2 (centres undefined) | Active | –
Cc1cccc(CNCC(O)Cn2c3c(c4ccccc42)CCCC3)c1 (centres undefined) | Active | –
CCCCNCC(O)Cn1c2c(c3ccccc31)CCCC2 (centres undefined) | Active | –
OC(CNCc1cccc(Br)c1)Cn1c2c(c3ccccc31)CCCC2 (centres undefined) | Active | –
OC(CNCc1ccc(Br)cc1)Cn1c2c(c3ccccc31)CCCC2 (centres undefined) | – | Activity [2]: Toxic; inhibition [3]: 25%
OC(CNC1CCCC1)Cn1c2c(c3ccccc31)CCCC2 (centres undefined) | Active | –
OC(CNCc1ccccn1)Cn1c2c(c3ccccc31)CCCC2 (centres undefined) | Active | –
OC(CN1CCCCC1)Cn1c2c(c3ccccc31)CCCC2 (centres undefined) | Active | –
OC(CNCc1c(Cl)cccc1Cl)Cn1c2c(c3ccccc31)CCCC2 (centres undefined) | Active | –
OC(CNCc1ccc(Cl)cc1)Cn1c2c(c3ccccc31)CCCC2 (centres undefined) | – | Activity [2]: Toxic; inhibition [3]: 18%
OC(CN1CCCCC1)Cn1cccc1 (centres undefined) | inactive | –
OC(CNCc1c(F)cccc1F)Cn1c2c(c3ccccc31)CCCC2 (centres undefined) | Active | –
OC(CNCc1ccccc1F)Cn1c2c(c3ccccc31)CCCC2 (centres undefined) | Active | –
OC(CNCc1ccc(F)cc1)Cn1c2c(c3ccccc31)CCCC2 (centres undefined) | Active | –
Cc1ccc2c(c1)c1c(n2CC(O)CN2CCCCC2)C(=O)CCC1 (centres undefined) | – | pIC50 [4]: 5.07
OC(CNCc1ccccc1)Cn1c2c(c3ccccc31)CCCC2 (centres undefined) | Active | inhibition [3]: 28%
OC(CNCc1cccc(F)c1)Cn1c2c(c3ccccc31)CCCC2 (centres undefined) | Active | –
OC(CNc1ccccc1)Cn1c2c(c3ccccc31)CCCC2 (centres undefined) | inactive | –
O[C@H](CNCc1ccccc1F)Cn1c2c(c3ccccc31)CCCC2 | – | pIC50 [4]: 5.65
OC(CNCc1ccccc1C(F)(F)F)Cn1c2c(c3ccccc31)CCCC2 (centres undefined) | Active | –
